In ChEMBL document CHEMBL1156370, “Leishmanicidal, antiplasmodial, and cytotoxic activity of novel diterpenoid 1,2-quinones from Perovskia abrotanoides: new source of tanshinones” (J Nat Prod, 2001):

Tests used:
[1] = tested on: PBMC; test: Inhibition of phytohemagglutininin A-stimulated human PBMC proliferation assessed as decrease in [14C]thymidine incorporation; format: functional, cell-based
[2] = tested on: Leishmania major; test: Antileishmanial activity against Leishmania major promastigotes assessed as inhibition of [3H]thymidine uptake after 2 hrs by liquid scintillation counting; format: functional, organism-based
In short: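 WHO reference vaccine strain promastigotes kept at 26 °C in RPMI 1640 with 25 mM HEPES, 4 mM L-glutamine, gentamicin, 10% heat-inactivated FCS. Compounds from DMSO stock diluted in medium, incubated with 1 × 10^7 promastigotes/mL for 2 h; [3H]thymidine then added, 18 h further incubation, harvest, scintillation counting of incorporated label.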

[3] = tested on: Plasmodium falciparum; test: Antimalarial activity after 24 hrs against chloroquine-sensitive Plasmodium falciparum 3D7 by [3H]phenylalanine uptake
[4] = Cytotoxicity against drug-sensitive human KB-3-1 cells after 48 hrs by MTS/PMS assay; format: functional, cell-based; settings: KB 3-1, 48 h
In short: (§1)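 Mycoplasma-free KB-3-1 and vinblastine-selected KB-V1 (passages 5-15, no vinblastine pressure) in DMEM/10% FBS, 37 °C, 5% CO2. Seeded 4 × 10^3 (KB-3-1) or 7 × 10^3 (KB-V1) cells/well, 24 h preincubation, then 48 h with compounds (DMSO ≤0.25%). MTS/PMS read at 492 nm after ~50 min; six repeats per concentration, IC50 from ≥3 independent determinations on different passages.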

[5] = Cytotoxicity against multidrug-resistant human KBV1 cells after 48 hrs by MTS/PMS assay; format: functional, cell-based; settings: KB-V1, 48 h; in short: as §1
[6] = Resistance index, ratio of IC50 for multidrug-resistant human KBV1 cells to IC50 for drug-sensitive human KB-3-1 cells; format: functional

SMILES | IC50 [1] [µM] | IC50 [2] [µM] | IC50 [3] [µM] | IC50 [4] [µM] | IC50 [5] [µM] | Ratio IC50 [6]
C[C@H]1COC2=C1C(=O)C(=O)c1c2ccc2c1[C@H](O)CCC2(C)C | 16 | 46.7 | 26.9 | 5 | 5.6 | –
CC(C)C1=Cc2ccc3c(c2C(=O)C1=O)C(=O)CCC3(C)C | 44.6 | 17.9 | 13 | 46.6 | 47.8 | –
C[C@H]1COC2=C1C(=O)C(=O)c1c2ccc2c1C(=O)CCC2(C)C | 12.4 | 25.7 | 17.6 | – | – | –
C[C@@H]1[C@H](O)[C@@H](C)/C=C/C=C/C=C/C=C/C=C/C=C/C=C/[C@H](O[C@@H]2O[C@H](C)[C@@H](O)[C@H](N)[C@@H]2O)C[C@@H]2O[C@](O)(C[C@@H](O)C[C@@H](O)[C@H](O)CC[C@@H](O)C[C@@H](O)CC(=O)O[C@H]1C)C[C@H](O)[C@H]2C(=O)O [AMPHOTERICIN B] | – | 0.16 | – | – | – | –
C[C@H]1COC2=C1C(=O)C(=O)c1c2ccc2c1CCCC2(C)C [CRYPTOTANSHINONE] | 37.4 | 18.4 | 12.5 | 6.9 | 7.5 | –
COC(=O)c1ccccc1-c1c2ccc(=N)cc-2oc2cc(N)ccc12.Cl [RHODAMINE123] | – | – | – | 1.6 | > 500 | 500
CC[C@]1(O)C[C@@H]2CN(CCc3c([nH]c4ccccc34)[C@@](C(=O)OC)(c3cc4c(cc3OC)N(C)[C@H]3[C@@](O)(C(=O)OC)[C@H](OC(C)=O)[C@]5(CC)C=CCN6CC[C@]43[C@@H]65)C2)C1 [VINBLASTINE] | – | – | – | – | – | 210
